Assay outcomes: PubChem BioAssay, several laboratories
A selection: hits, their analogues and other compounds. The true share with any hit is near 5.7%.
Mdm2 MdmX PPI: inhibitors of human Mdm2-MdmX association, primary screen, cell-based, luminescence, split luciferase, SaOS-2, uHTS. Protein Mdm4 (Homo sapiens) + E3 ubiquitin-protein ligase Mdm2 (Homo sapiens), …. SaOS-2 split-luciferase Mdm2/MdmX complementation. inhibition, % at 8 µM. 330,000 compounds, 3% hits;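 active = inhibition of at least 50% at 8 µM in the primary screen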
Target sequence (O15151 whole entry, looked up): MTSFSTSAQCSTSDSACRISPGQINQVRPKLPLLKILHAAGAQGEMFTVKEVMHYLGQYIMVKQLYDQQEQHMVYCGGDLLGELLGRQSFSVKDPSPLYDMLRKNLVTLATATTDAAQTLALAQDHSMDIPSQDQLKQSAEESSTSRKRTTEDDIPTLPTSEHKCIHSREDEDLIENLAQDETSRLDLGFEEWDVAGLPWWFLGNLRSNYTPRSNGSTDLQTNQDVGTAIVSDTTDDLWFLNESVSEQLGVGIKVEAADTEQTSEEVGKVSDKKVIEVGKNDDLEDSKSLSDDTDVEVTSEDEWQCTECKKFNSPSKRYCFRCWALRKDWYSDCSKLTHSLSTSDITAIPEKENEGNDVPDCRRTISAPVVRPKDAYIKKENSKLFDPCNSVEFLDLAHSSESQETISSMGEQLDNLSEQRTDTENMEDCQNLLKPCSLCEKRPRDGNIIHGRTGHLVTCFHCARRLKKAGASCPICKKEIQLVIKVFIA
Target sequence (Q00987 whole entry, looked up): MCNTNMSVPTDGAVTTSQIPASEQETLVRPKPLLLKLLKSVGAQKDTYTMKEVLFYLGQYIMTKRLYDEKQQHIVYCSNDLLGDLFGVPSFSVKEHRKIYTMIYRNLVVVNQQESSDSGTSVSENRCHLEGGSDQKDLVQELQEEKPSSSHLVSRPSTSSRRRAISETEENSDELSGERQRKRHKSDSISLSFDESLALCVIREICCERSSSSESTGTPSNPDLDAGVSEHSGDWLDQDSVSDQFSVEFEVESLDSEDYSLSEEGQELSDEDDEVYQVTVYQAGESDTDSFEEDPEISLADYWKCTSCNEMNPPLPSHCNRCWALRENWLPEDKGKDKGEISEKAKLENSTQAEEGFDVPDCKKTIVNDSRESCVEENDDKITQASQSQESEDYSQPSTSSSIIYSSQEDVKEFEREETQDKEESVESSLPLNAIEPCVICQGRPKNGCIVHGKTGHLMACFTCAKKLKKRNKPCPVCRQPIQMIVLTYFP
CSC inhib: cancer stem cell viability inhibitors, primary screen, luminescence; inhibition, % at 7.5 µM; 300,000 compounds, 1.1% hits; cancer stem cell-like cells viability; AID 2717, 2010; in the data active = inhibition above about 75%; inconclusive = no clear call, values can overlap the other calls; tested in HMLE shEcad cells
Calb FLC: C. albicans growth inhibition with fluconazole, primary screen, CaCi-2 strain, Alamar Blue fluorescence | C. albicans CaCi-2 (fluconazole-resistant clinical isolate) + fluconazole, 48 h | growth inhibition, % (concentration not given with the values) | 300,000 compounds, 0.57% hits | AID 1979, 2009;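 active = growth inhibition above about 58% in most replicates, limit read from the data, passing the limit was not always enough; inconclusive = exactly half the replicates above a set limit; inactive = most replicates below a set limit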;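 also: all wells also contain fluconazole at 8 µg/ml as a sub-toxic cotreatment; 0% = median of DMSO wells and 100% = median of geldanamycin control wells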
SKKanGAS inh: S. pyogenes SKKanGAS growth inhibitors in kanamycin, primary screen, streptokinase expression inhibitor project, SKKanGAS strain, BacTiter-Glo luminescence; inhibition, % at 7.5 µM; 6 h; 300,000 compounds, 1.3% hits; AID 1662, 2009;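 active = mean replicate score, as percent of positive control median, at least 50; inconclusive = mean below 50 but one replicate at or above 50; inactive = mean and every replicate below 50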;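 also: strain carries kanamycin resistance gene driven by streptokinase promoter and grows in 40 µg/ml kanamycin; loss of luminescence reflects streptokinase promoter inhibition or plain growth inhibition; 0% = median of DMSO wells and 100% = positive control at its reference dose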
T cruzi inh: inhibitors of intracellular T. cruzi growth, primary screen, luminescence, NIH3T3 host cells; T. cruzi beta-gal in NIH3T3, 90 h; inhibition, % (test concentration not listed); 300,000 compounds, 1.4% hits;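 active = mean inhibition across valid replicates above about 55%, limit read from the data; inconclusive = mean below that limit but half or more replicates reach it; inactive = mean below it, under half of replicates reach it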;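 also: signal also drops with host cell toxicity which is not excluded here; 0% = plate median of DMSO wells and 100% = zero luminescence signal; higher percent means less beta-gal luminescence so fewer parasites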
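System: mouse NIH/3T3 fibroblasts infected with β-gal-expressing T. cruzi Tulahuen C4 / Input: NIH/3T3 cells, 5,000 per well / Buffer or medium: Low-serum DMEM with 2% FBS / Probe or stimulus: 5000 reporter trypomastigotes per well / Schedule: ≥90 h infection period, 3 h prior cell attachment / Measured by: GalScreen luminescence, 60 min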
Beta apoptosis: inhibitors of cytokine-induced beta cell apoptosis, primary screen, luminescence. INS-1E cytokine-induced death, ATP luminescence, 48 h; percent of positive-control rescue, neutral wells zero. protection from apoptosis, % (no concentration beside the values). 300,000 compounds, 0.8% hits. AID 435005, 2010;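 active = Every replicate reaches about 75%, or at least half do and their mean reaches it too, limit read from the data; inconclusive = At least half of replicates reach the limit but their mean does not; inactive = Under half of replicates reach the limit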;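 also: 0% = cytokine-treated negative control wells and 100% = positive control rescue; higher means more ATP so stronger rescue from cytokine killing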
Numbers without * were called inactive; ? = inconclusive; . = no result shown.

SMILES	Mdm2 MdmX PPI	CSC inhib	Calb FLC	SKKanGAS inh	T cruzi inh	Beta apoptosis
Cc1ccc2nc(N(CCCN(C)C)C(=O)c3ccc(S(=O)(=O)N4CCCCCC4)cc3)sc2c1	41	1	-8	?	60*	13
COc1ccc(OC)c(C2C=C(C34CC5CC(CC(C5)C3)C4)NC(=S)N2)c1 (stereo not given)	6	-5	-9	52*	65*	2
Cc1ccc(Nc2cc(C)nn2-c2nc(C)cc(C)n2)cc1	32	16	6	101*	37	55
c1cncc(-c2nc3ccccc3s2)c1	-26	0	14	-5	-4	2
Cc1ccc(-c2nn(-c3ccccc3)cc2/C=N/NC(=O)CSc2nnc(C)n2-c2ccccc2)cc1	13	24	-8	54*	23	4
CCN(C1CCCCC1)S(=O)(=O)c1ccc(S(=O)(=O)N(CC(=O)Nc2ccccc2)C2CC2)cc1	13	.	8	7	55*	15
COc1ccccc1CN1CC(C(=O)NCCn2ccc(C)n2)CCC1=O (stereo not given)	-4	-5	-7	-3	-11	1
O=C(CN1C(=O)S/C(=C/C=C/c2ccccc2)C1=O)Nc1ccc(C(=O)O)cc1	-10	-7	-5	17	-5	0
CC(Oc1ccccc1)C(=O)N(CCC1=CCCCC1)c1c(N)n(Cc2ccccc2)c(=O)[nH]c1=O (stereo not given)	-6	-3	31	5	13	2
CCCCCCC1CC(C)(C(=O)CNc2nncs2)OC1=O (stereo not given)	7	6	9	0	62*	-10
COc1cc2c(cc1OC)C1Cc3ccc(OC)c(OC)c3CN1CC2 (stereo not given)	19	-3	-6	-4	51	-15
O=C(NC1CCCC1)c1cc(COc2ccc3ncccc3c2)on1	28	5	34	-11	9	104*
O=C(CN1C(=O)c2ccccc2S1(=O)=O)c1ccccc1F	21	18	-4	10	-7	.
COc1c(/C=C2\SC(=Nc3ccccc3Cl)NC2=O)cccc1[N+](=O)[O-]	19	8	42	16	3	-4
Oc1nc(Nc2cccc(Cl)c2)sc1/C=C1\C=Nc2ccccc21	0	109*	-1	113*	-5	-3
O=C(NC(=S)N1CCN(c2nc(-c3ccccc3)cs2)CC1)c1cccnc1	-16	8	-13	79*	-11	8
Cc1c(C(=O)NC2CCC(C)CC2)oc2ccccc12 (stereo not given)	-14	8	-14	19	-7	1
Cc1ccc(C)c(NC(=O)CSc2nc3nc(-c4cccs4)cc(C(F)(F)F)c3c(=O)[nH]2)c1	45	96*	-7	57*	-9	11
Cc1cccc(N/C=C(\[N+](=O)[O-])S(=O)(=O)c2ccccc2)c1C	-13	-8	-2	-7	82*	-4
CCOc1ccc(C(=O)C[n+]2cccc3cc(C)ccc32)cc1	13	-3	-7	1	68*	-29
CCc1cc(C(=O)OCC(=O)N2CCC(c3ccccc3)=N2)sc1C	25	-17	-1	27	5	-3
COc1ccc(NC(=O)Nc2ccc3c(c2)C(=O)N([C@H](C)CO)C[C@H](C)[C@@H](CN(C)S(=O)(=O)c2ccc(OC)cc2)O3)cc1	18	-12	.	.	.	-4
Cc1ccc(C(=O)NC(=O)OCCn2c(C)cnc2[N+](=O)[O-])cc1	-9	-14	88*	15	-9	-10
O=C(Nc1cccc2ccccc12)NC1CCCCC1	15	-8	5	-3	-17	-2
COc1ccc(-n2nnnc2SCC(=O)c2cccc(OC)c2)cc1	49	44	1	-10	-2	3
O=C(NC(c1ccccc1)c1ccccc1)N1CCOCC1	11	.	4	10	0	-2
COCCCNC(=O)Cn1cnc2sc(C)c(S(=O)(=O)N3CC(C)CC(C)C3)c2c1=O (stereo not given)	6	-9	2	-2	-12	0
O=S(=O)(N[C@H]1C[C@@H](NS(=O)(=O)OCC(Cl)(Cl)Cl)C2CCCCC21)OCC(Cl)(Cl)Cl (stereo not given in full)	.	76*	-7	93*	-4	3
